Assay results taken from ChEMBL document CHEMBL5107952, “Synthesis of low-molecular weight fucoidan derivatives and their binding abilities to SARS-CoV-2 spike proteins” (RSC Med Chem, 2021).
Calls of active or inactive are those of the source. The calls are words filed in the database; no cut-off is given here.

Assays:
[1] = target: Spike glycoprotein (Severe acute respiratory syndrome coronavirus 2) (UniProt P0DTC2); assay: Competitive inhibition of biotinylated heparin binding to His-tagged wild type SARS-COV-2 spike protein at 50 uM incubated for 300 sec by biolayer interferometry streptavidin sensor based assay
Spike glycoprotein [2] = target: T1, Spike glycoprotein (Severe acute respiratory syndrome coronavirus 2, UniProt P0DTC2); assay: Competitive inhibition of biotinylated heparin binding to His-tagged wild type SARS-COV-2 spike protein incubated for 300 sec by biolayer interferometry streptavidin sensor based assay
Summary of the method: (§1)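 Streptavidin BLI sensor tips loaded with biotinylated heparin and exposed to wild-type S protein (1 μM) mixed with test compound (0–500 μM) in TBS (20 mM Tris, pH 7.4, 0.02% BSA). Bound (%) was taken from the BLI response. IC50 came from nonlinear regression, and Ki was derived from IC50 by the Cheng–Prusoff equation.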

Spike glycoprotein [3] = target: T1, Spike glycoprotein; assay: Competitive inhibition of biotinylated heparin binding to His-tagged wild type SARS-COV-2 spike protein assessed inhibition constant incubated for 300 sec by biolayer interferometry streptavidin sensor based assay; summary of the method: as §1

Row | Structure (SMILES) | inhibition [1] | IC50 (Spike glycoprotein [2]) [µM] | Ki (Spike glycoprotein [3]) [µM]
1 | CCCCCCCCO[C@H]1O[C@@H](C)[C@@H](O[C@@H]2O[C@@H](C)[C@@H](OS(=O)(=O)O)[C@@H](O[C@@H]3O[C@@H](C)[C@@H](O[C@@H]4O[C@@H](C)[C@@H](OS(=O)(=O)O)[C@@H](OS(=O)(=O)O)[C@@H]4OS(=O)(=O)O)[C@@H](OS(=O)(=O)O)[C@@H]3OS(=O)(=O)O)[C@@H]2OS(=O)(=O)O)[C@@H](OS(=O)(=O)O)[C@@H]1OS(=O)(=O)O | Active |  | 
2 | CCCCCCCCO[C@H]1O[C@@H](C)[C@@H](O[C@@H]2O[C@@H](C)[C@@H](O[C@@H]3O[C@@H](C)[C@@H](O[C@@H]4O[C@@H](C)[C@@H](OS(=O)(=O)O)[C@@H](OS(=O)(=O)O)[C@@H]4OS(=O)(=O)O)[C@@H](OS(=O)(=O)O)[C@@H]3OS(=O)(=O)O)[C@@H](OS(=O)(=O)O)[C@@H]2OS(=O)(=O)O)[C@@H](OS(=O)(=O)O)[C@@H]1OS(=O)(=O)O | Active | 86.9 | 3.02
3 | CCCCCCCCO[C@H]1O[C@@H](C)[C@@H](OS(=O)(=O)O)[C@@H](O[C@@H]2O[C@@H](C)[C@@H](OS(=O)(=O)O)[C@@H](O[C@@H]3O[C@@H](C)[C@@H](OS(=O)(=O)O)[C@@H](O[C@@H]4O[C@@H](C)[C@@H](OS(=O)(=O)O)[C@@H](OS(=O)(=O)O)[C@@H]4OS(=O)(=O)O)[C@@H]3OS(=O)(=O)O)[C@@H]2OS(=O)(=O)O)[C@@H]1OS(=O)(=O)O | < 10% |  | 
